Source: ChEMBL document CHEMBL3351557, “Discovery of Potent and Simplified Piperidinone-Based Inhibitors of the MDM2-p53 Interaction” (ACS Med Chem Lett, 2014)
Calls of active or inactive are those of the source. No cut-off for these calls is given here.

Key:
SJSA-1 [1] = test: Antitumor activity against human SJSA1 cells xenografted in athymic nude mouse assessed as tumor growth inhibition at 50 mg/kg, po bid administered 2 weeks post implantation relative to vehicle-treated control; conditions: SJSA-1, po, 336 h, read-out: TGI
Mus musculus [2] = test: Toxicity in human SJSA1 cells xenografted athymic nude mouse assessed as body weight loss at 200 mg/kg, po qd administered 2 weeks post implantation; format: organism-based, SJSA-1; design: dose 200 mg/kg, route oral; conditions: in vivo, 336 h
In short: (§1)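 Female athymic nude mice were implanted subcutaneously with 5 × 10⁶ SJSA-1 cells. Oral gavage of vehicle or compound (50, 100 or 200 mg/kg QD; 50 or 100 mg/kg BID) began on day 14, when tumours were about 200 mm³. There were 10 mice per group, and tumours were measured twice weekly.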

[3] = Clearance in mouse at 1 mg/kg, iv; format: ADME, organism-based; design: dose 1 mg/kg, route intravenous; conditions: in vivo
SJSA-1 [4] = test: Increase in p21 mRNA expression in tumor of human SJSA1 cells xenografted athymic nude mouse at 50 to 200 mg/kg, po administered as single dose 2 weeks post implantation relative to vehicle-treated control; format: functional, organism-based
In short: (§2)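 SJSA-1 osteosarcoma cells were implanted in mice 2 weeks before a single oral dose (100 or 200 mg/kg in one study; 50, 100 or 200 mg/kg in another). Tumour p21 mRNA, a p53 transcriptional target, was measured at several times after dosing and expressed relative to vehicle-treated controls.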

SJSA-1 [5] = test: Increase in p21 mRNA expression in tumor of human SJSA1 cells xenografted athymic nude mouse compound administered as single oral dose 2 weeks post implantation measured 4 to 8 hrs post dose relative to vehicle-treated control; format: functional; in short: as §2
[6] = Intrinsic clearance in rat hepatocytes assessed per million cells; format: ADME, cell-based, Hepatocyte; conditions: read-out: CLH
[7] = Clearance in rat at 0.5 mg/kg, iv; conditions: in vivo
[8] = Oral bioavailability in rat at 2 mg/kg; format: ADME, organism-based; conditions: in vivo
SJSA-1 [9] = test: Increase in p21 mRNA expression in tumor of human SJSA1 cells xenografted athymic nude mouse at 100 mg/kg, po as single dose administered 2 weeks post implantation measured 4 hrs post dose relative to vehicle-treated control; format: functional, organism-based; design: dose 100 mg/kg; in short: as §2
SJSA-1 [10] = test: Antiproliferative activity against human SJSA1 cells after 3 days by EdU incorporation-based HCS assay in presence of 10% human serum; format: functional, cell-based; conditions: SJSA-1, 72 h
[11] = Oral bioavailability in mouse at 5 mg/kg; format: ADME, organism-based; conditions: in vivo
[12] = Clearance in rat at 0.5 mg/kg, iv; format: ADME, organism-based; design: dose 0.5 mg/kg, route intravenous; conditions: in vivo
SJSA-1 [13] = test: Antitumor activity against human SJSA1 cells xenografted in athymic nude mouse assessed as tumor growth inhibition at 100 mg/kg, po qd administered 2 weeks post implantation relative to vehicle-treated control; conditions: SJSA-1, po, 336 h, read-out: TGI
Mus musculus [14] = test: Toxicity in human SJSA1 cells xenografted athymic nude mouse assessed as body weight loss at 100 mg/kg, po bid administered 2 weeks post implantation; format: organism-based, SJSA-1; design: dose 100 mg/kg, route oral; conditions: in vivo, 336 h; in short: as §1
[15] = target: T1, Tumour suppressor p53/oncoprotein Mdm2 (Homo sapiens, UniProt Q00987); test: Inhibition of human MDM2 (1-188 aa) -p53 (1-83 aa) interaction expressed in Escherichia coli after 18 hrs by HTRF assay
T1 sequence (P04637 whole entry, the tested form may be a part): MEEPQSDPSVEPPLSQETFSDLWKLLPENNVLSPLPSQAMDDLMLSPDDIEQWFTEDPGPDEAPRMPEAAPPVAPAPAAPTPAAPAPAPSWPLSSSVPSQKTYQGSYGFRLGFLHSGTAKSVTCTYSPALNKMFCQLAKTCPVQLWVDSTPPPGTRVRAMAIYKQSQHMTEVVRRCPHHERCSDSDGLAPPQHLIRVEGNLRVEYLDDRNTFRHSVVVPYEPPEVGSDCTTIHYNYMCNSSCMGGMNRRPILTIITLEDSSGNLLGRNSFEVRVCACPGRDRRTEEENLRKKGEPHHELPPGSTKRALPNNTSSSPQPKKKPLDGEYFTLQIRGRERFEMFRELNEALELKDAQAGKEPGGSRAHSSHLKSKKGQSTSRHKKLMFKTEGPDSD
T1 sequence (Q00987 whole entry, the tested form may be a part): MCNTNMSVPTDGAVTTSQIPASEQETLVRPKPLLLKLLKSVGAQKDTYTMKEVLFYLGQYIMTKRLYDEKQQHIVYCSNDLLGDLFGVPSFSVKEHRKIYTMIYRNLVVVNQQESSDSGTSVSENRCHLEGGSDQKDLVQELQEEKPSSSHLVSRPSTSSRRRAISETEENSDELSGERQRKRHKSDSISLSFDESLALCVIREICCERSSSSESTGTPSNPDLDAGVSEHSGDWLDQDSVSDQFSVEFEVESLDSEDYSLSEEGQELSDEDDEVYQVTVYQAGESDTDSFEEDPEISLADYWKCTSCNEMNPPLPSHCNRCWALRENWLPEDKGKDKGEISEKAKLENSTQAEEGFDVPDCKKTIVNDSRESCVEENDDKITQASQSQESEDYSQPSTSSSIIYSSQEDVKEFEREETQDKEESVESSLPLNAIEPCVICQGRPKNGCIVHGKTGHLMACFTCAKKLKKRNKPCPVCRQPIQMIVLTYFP

[16] = target: T1, Tumour suppressor p53/oncoprotein Mdm2; test: Inhibition of human MDM2 (1-188 aa) -p53 (1-83 aa) interaction expressed in Escherichia coli after 18 hrs by HTRF assay in presence of 15% human serum
[17] = Half life in rat at 0.5 mg/kg, iv; format: ADME, organism-based; design: dose 0.5 mg/kg, route intravenous; conditions: in vivo
[18] = Clearance in mouse; format: ADME, organism-based; conditions: in vivo
[19] = Half life in mouse; format: ADME, organism-based; conditions: in vivo
[20] = Intrinsic clearance in human hepatocytes assessed per million cells; format: ADME, cell-based, Hepatocyte; conditions: read-out: CLH
[21] = Bioavailability in rat at 0.5 mg/kg, iv; format: ADME, organism-based; conditions: in vivo

Row | SMILES | IC50 (SJSA-1 [10]) [nM] | clearance [12] [mL/min/kg] | IC50 [15] [nM] | IC50 [16] [nM] | also measured
1 | CC(C)N1C(=O)[C@@](C)(CC(=O)O)C[C@H](c2cccc(Cl)c2)[C@H]1c1ccc(Cl)cc1 | 380 | 17.3 | – | – | inhibition in vivo at 50 mg/kg (SJSA-1 [1]): 82%; Activity (Mus musculus [2]): Toxic; clearance [3]: 17.2 mL/min/kg; Activity (SJSA-1 [4]): Active; Activity (SJSA-1 [5]): Active; hepatocyte CLint [6]: 8.5 µL/min/1e6 cells; clearance [7]: 17.3 mL/min/kg; bioavailability [8]: 48%; Activity (SJSA-1 [9]): Active; bioavailability [11]: 32%; inhibition in vivo at 100 mg/kg (SJSA-1 [13]): 96%; Activity (Mus musculus [14]): Toxic
2 | CC[C@@H]([C@@H]1CCCO1)N1C(=O)[C@@](C)(CC(=O)O)C[C@H](c2cccc(Cl)c2)[C@H]1c1ccc(Cl)cc1 | 123 | – | – | – | –
3 | C[C@]1(CC(=O)O)C[C@H](c2cccc(Cl)c2)[C@@H](c2ccc(Cl)cc2)N(c2ccccc2)C1=O | – | 40.8 | 4 | 55 | –
4 | CC[C@@H](c1cccc(Cl)n1)N1C(=O)[C@@](C)(CC(=O)O)C[C@H](c2cccc(Cl)c2)[C@H]1c1ccc(Cl)cc1 | 210 | 20 | – | – | –
5 | CCC[C@@H](c1ccccn1)N1C(=O)[C@@](C)(CC(=O)O)C[C@H](c2cccc(Cl)c2)[C@H]1c1ccc(Cl)cc1 | 990 | 3.33 | – | – | half-life [17]: 6.9 h
6 | CC[C@@H](c1ncccn1)N1C(=O)[C@@](C)(CC(=O)O)C[C@H](c2cccc(Cl)c2)[C@H]1c1ccc(Cl)cc1 | 420 | – | – | – | –
7 | CC[C@@H]([C@H](C)OC)N1C(=O)[C@@](C)(CC(=O)O)C[C@H](c2cccc(Cl)c2)[C@H]1c1ccc(Cl)cc1 | 143 | – | – | – | –
8 | CC(C)[C@@H](c1ccccn1)N1C(=O)[C@@](C)(CC(=O)O)C[C@H](c2cccc(Cl)c2)[C@H]1c1ccc(Cl)cc1 | 290 | – | – | – | –
9 | CC[C@@H](c1cccc(C)n1)N1C(=O)[C@@](C)(CC(=O)O)C[C@H](c2cccc(Cl)c2)[C@H]1c1ccc(Cl)cc1 | 280 | 15.5 | – | – | –
10 | CCC(CC)N1C(=O)[C@@](C)(CC(=O)O)C[C@H](c2cccc(Cl)c2)[C@H]1c1ccc(Cl)cc1 | – | 7.5 | – | – | clearance [3]: 16.5 mL/min/kg; Activity (SJSA-1 [4]; TDE = time-dependent effect): tde; Activity (SJSA-1 [5]): Dose-dependent effect; hepatocyte CLint [6]: 18.8 µL/min/1e6 cells; clearance [7]: 7.5 mL/min/kg; bioavailability [8]: 38%; bioavailability [11]: 42%
11 | CC[C@@H](c1cccc(C2CC2)n1)N1C(=O)[C@@](C)(CC(=O)O)CC(c2cccc(Cl)c2)[C@H]1c1ccc(Cl)cc1 (single isomer, unassigned) | 1820 | – | – | – | –
12 | CC[C@@H](c1ccccn1)N1C(=O)[C@@](C)(CC(=O)O)CC(c2cccc(Cl)c2)[C@H]1c1ccc(Cl)cc1 (single isomer, unassigned) | 430 | – | – | – | clearance [18]: 51.7 mL/min/kg; hepatocyte CLint [6]: 13 µL/min/1e6 cells; half-life [19]: 1.9 h; hepatocyte CLint [20]: 7 µL/min/1e6 cells; half-life [17]: 3.5 h; bioavailability [21]: 79%
13 | CC[C@@H](c1cnco1)N1C(=O)[C@@](C)(CC(=O)O)C[C@H](c2cccc(Cl)c2)[C@H]1c1ccc(Cl)cc1 | 840 | – | 8 | 36 | –
14 | C[C@]1(CC(=O)O)C[C@H](c2cccc(Cl)c2)[C@@H](c2ccc(Cl)cc2)N(c2ccccn2)C1=O | – | 36 | 13 | 122 | –
15 | CC[C@@H](c1cc(C)ccn1)N1C(=O)[C@@](C)(CC(=O)O)C[C@H](c2cccc(Cl)c2)[C@H]1c1ccc(Cl)cc1 | 890 | – | 6 | 60 | –
16 | CC[C@@H](c1ncccc1C)N1C(=O)[C@@](C)(CC(=O)O)C[C@H](c2cccc(Cl)c2)[C@H]1c1ccc(Cl)cc1 | 310 | – | 5 | 183 | –
17 | CC[C@@H](c1ccc(C)cn1)N1C(=O)[C@@](C)(CC(=O)O)CC(c2cccc(Cl)c2)[C@H]1c1ccc(Cl)cc1 (single isomer, unassigned) | 900 | – | 7 | 123 | –
18 | C[C@@H](c1ccccn1)N1C(=O)[C@@](C)(CC(=O)O)C[C@H](c2cccc(Cl)c2)[C@H]1c1ccc(Cl)cc1 | 420 | – | 10 | 62 | –
19 | CC[C@@H](c1ccncc1)N1C(=O)[C@@](C)(CC(=O)O)C[C@H](c2cccc(Cl)c2)[C@H]1c1ccc(Cl)cc1 | 460 | – | – | – | –
